Screens as filed in PubChem BioAssay.
DYRK1A inh = inhibitors of rat Dyrk1A kinase. inhibition, % at 12.5 µM. ADP-Glo luminescence, NFATc1 peptide. AID 504441. 0.43% of 310,000 active;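 note: plate controls were vehicle with enzyme for no effect and no enzyme for full effect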
dFosB activator = mouse delta FosB homodimer activation | activation, % at 25 µM | 0.99% of 340,000 active | AID 493131 | P13346 | purified delta FosB, TAMRA-CDK5 oligo fluorescence polarization; percent of positive-control signal above neutral wells;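 active = mean activation above about 17%, with every replicate also reaching it, limit read from the data, passing the limit was not always enough; inconclusive = only one of the two conditions met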
SR-BI DiI inh = blocks mouse SR-BI lipid uptake from DiI-HDL; inhibition, % at 12.5 µM; ldlA[mSR-BI] CHO cells, DiI-HDL uptake fluorescence, 3 h; 0.96% of 320,000 active; AID 488896;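 active = mean replicate inhibition of at least 70% and a set share of replicates each scoring 70 or more; inconclusive = meets just one of the two criteria; inactive = fails both criteria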;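 note: 0% = median of neutral control wells and 100% = median of positive control wells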
Target sequence (Q61009 whole entry, looked up): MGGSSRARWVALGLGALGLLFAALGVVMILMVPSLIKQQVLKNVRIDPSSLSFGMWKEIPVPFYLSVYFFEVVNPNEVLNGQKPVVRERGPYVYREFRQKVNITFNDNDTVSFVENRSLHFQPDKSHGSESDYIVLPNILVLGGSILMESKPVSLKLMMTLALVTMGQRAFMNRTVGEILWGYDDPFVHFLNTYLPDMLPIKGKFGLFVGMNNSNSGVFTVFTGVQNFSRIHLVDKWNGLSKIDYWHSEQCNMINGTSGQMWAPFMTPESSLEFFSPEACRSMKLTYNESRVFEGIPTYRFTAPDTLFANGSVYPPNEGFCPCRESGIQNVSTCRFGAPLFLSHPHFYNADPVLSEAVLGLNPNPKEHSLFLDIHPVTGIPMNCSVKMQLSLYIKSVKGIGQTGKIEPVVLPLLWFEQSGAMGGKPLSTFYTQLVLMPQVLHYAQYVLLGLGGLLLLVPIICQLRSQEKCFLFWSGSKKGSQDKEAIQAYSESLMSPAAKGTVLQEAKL
CDK5 inh = blocks human CDK5/p35 kinase activity; inhibition, % at 10 µM; 0.01% of 330,000 active; AID 488839; Q00535+Q15078; Recombinant CDK5/p35, ADP-Glo luminescence, 60 min;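 active = highest replicate inhibition of at least 50% and at least 75% of replicates reaching 50%; inconclusive = only one of the two criteria met; inactive = both criteria failed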;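 note: plate controls were DMSO neutral control for no effect and GW8510 at 10 µM for full effect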
SR-BI uptake up = SR-BI HDL lipid transfer activation; CHO ldlA[mSR-BI] cells, DiI-HDL uptake fluorescence, 3 h; 100 = double the neutral-control signal; activation, % at 12.5 µM; 0.096% of 320,000 active; AID 504775;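 active = mean replicate activation of at least 60% and every replicate at or above 60%; inconclusive = mean or all-replicate condition met, but not both; inactive = mean below 60% and not all replicates reaching 60%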;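 note: 0% = median plate neutral-control signal and 100% = twice that signal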
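Assay system: CHO ldlA[mSR-BI] cells, LDL receptor-null, SR-BI overexpressing; medium: Ham's F12 with 0.5% BSA, HEPES 25 mM, pH 7.4; also added: DiI-HDL 10 µg/mL; timing: 3 h uptake period with compound, 37 °C; signal: DiI fluorescence, bottom read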
NSD2 inh = blocks human histone methyltransferase NSD2; O96028; NSD2 peptide methylation, AlphaScreen, 120 min; inhibition, % at 12.5 µM; 0.54% of 310,000 active
The depositor's hits bear a star; i = inactive; ? = inconclusive; · = no result shown. An excerpt weighted towards active compounds, which were near 2.5% of everything screened. Cut-off read from the data, not from the text of the source, unless noted: active = inhibition above about 50%; inactive = the rest.

SMILES	DYRK1A inh	dFosB activator	SR-BI DiI inh	CDK5 inh	SR-BI uptake up	NSD2 inh
CCOC(=O)c1cc(CC)sc1NC(=O)c1ccc2c(c1)OCCO2	2.5	-0.3	71.1*	-3.7	-71.1	-8.2
O=C1CC2CCCN2C=C1I (centres undefined)	34.8	-3.2	7.4	1.7	-7.4	·
O=C1c2cccc3cccc(c23)C(=O)N1CCN1CCN(C(=S)Nc2ccc(F)cc2)CC1	·	·	·	·	·	-2.1
COc1cc(/C=C2\CCCc3c2nc2ccccc2c3C(=O)O)cc(OC)c1O	-3.1	2.3	-230.5	0.4	230.5*	1.5
Cc1ccccc1NC(=O)NCCc1nc2ccccc2[nH]1	0.0	-7.6	-1.3	-0.2	1.2	14.8
COc1cc(/C=C2\SC(=S)N(CC(=O)Nc3cccnc3)C2=O)cc(OC)c1OC	-2.3	12.3	37.6	0.8	-37.6	0.1
CN(Cc1nc2ccccc2c(=O)[nH]1)C(=O)c1ccc(S(=O)(=O)N2CCCC2)cc1	·	2.1	-19.9	-1.4	19.9	-7.2
Cc1nn(-c2ccc(N3CCCCC3)nn2)c(C)c1CCC(=O)Nc1cc(F)ccc1F	1.5	-13.2	72.5*	-2.0	-72.5	-10.5
O=C(N/N=C/c1cc([N+](=O)[O-])ccc1N1CCCCCC1)c1ccccn1	2.0	-7.3	80.2*	-1.4	-80.2	1.5
COCCNC(=O)C1(C)CCN(C(=O)c2sccc2C)C1 (centres undefined)	·	·	·	·	·	-0.4
Cc1cccc(C(=O)N2CCc3cc(-c4csc(NC(=O)CN5CCCC5)n4)ccc32)c1	-3.6	37.1*	·	0.1	·	0.8
COc1ccc(-n2nc(C(=O)NCC(=O)Nc3ccccn3)c3ccccc3c2=O)cc1Cl	1.4	67.2*	-9.9	1.2	9.9	-0.3
CCN1CCN(C(CNS(=O)(=O)c2ccccc2)c2cccnc2)CC1 (centres undefined)	6.1	1.1	17.3	-1.5	·	3.5
Nc1cc2nn(-c3ccccc3)nc2cc1Cl	·	-19.0	-14.3	0.7	14.3	52.2*
COc1cc(F)c(C2=CC(=O)C[C@H](c3ccc(Cl)cc3)C2)cc1F	12.6	3.9	12.3	2.7	-12.3	·
O=C(O)c1ccc(NC2=C/C(=N/S(=O)(=O)c3ccccc3)c3ccccc3C2=O)cc1	80.0*	-1.4	-14.7	11.3	14.7	·
O=C(NCC1COCCO1)C1CCN(S(=O)(=O)c2cccs2)CC1 (centres undefined)	·	·	·	·	·	1.0
O=CNc1c(Br)cc2c(c1Br)Cc1cc(Br)ccc1-2	·	8.7	43.5	-5.2	-43.6	·
Cc1ccc(-c2ccc(/C=N/NC(N)=S)o2)cc1	15.0	-3.7	95.6*	0.2	-95.6	2.2
COc1ccc(C)cc1NC(=O)c1sc2ncnc(N3CCN(c4ccccn4)CC3)c2c1C	2.9	11.2	30.2	-1.6	-30.2	-8.6
CCCCCC(=O)NC(=S)Nc1ccc(Br)cc1C	-3.1	1.0	-69.6	-1.2	69.6*	-3.3
COc1ccc(C(=O)NNC2=C(C(=O)C(F)(F)F)CCC2)cc1	-1.5	-4.8	94.9*	-0.2	-94.9	0.5
COc1ccc(NC(=O)N(C)C[C@H]2Oc3ccc(NC(=O)Nc4c(C)noc4C)cc3C(=O)N([C@H](C)CO)C[C@H]2C)cc1	-2.2	-11.2	-8.6	-0.6	8.6	·
Cc1ccccc1NC(=S)c1nc2ccccc2[nH]1	2.5	-2.6	78.7*	-0.5	-78.6	-5.5
CCN(CC)CCCNC(=O)C(C)Sc1nc(-c2ccccc2)cc(C(F)(F)F)n1 (centres undefined)	-8.2	-10.0	38.5	1.3	-38.5	11.6
SMILES	DYRK1A inh	dFosB activator	SR-BI DiI inh	CDK5 inh	SR-BI uptake up	NSD2 inh
COC(=O)c1sc(S(=O)(=O)NCCCN(C)C)c(C(=O)OC)c1C	-6.8	0.1	4.8	-4.2	-4.8	1.0
CCc1cccc2c(C(=O)COC(=O)c3ccccc3)c[nH]c12	-1.3	-3.2	3.2	1.1	-3.2	3.7
COc1ccc(C)cc1NC(=O)CCCNC(=O)Cn1cnc2sc(C)c(C)c2c1=O	-0.9	-3.4	78.4*	-0.4	-78.4	0.9
CN(C)S(=O)(=O)c1cccc(C(=O)Nc2cc(Cl)cc(Cl)c2)c1	-3.9	-14.3	73.2*	-1.4	-73.2	-3.5
COc1cc(C)c(NC(=O)c2cccc(S(=O)(=O)N3CCCC3)c2)cc1OC	4.2	-0.3	85.6*	-5.2	-85.6	-2.2
CCn1nc(C)c(NC(=O)/C=C/c2ccc(OC)c(COc3ccc(Cl)cc3Br)c2)c1C	-6.2	207.2*	13.0	-0.3	-13.0	-4.0
O=C(OC1CCOC1=O)c1ccc(NS(=O)(=O)c2cccs2)cc1 (centres undefined)	-2.7	-5.3	·	0.1	·	0.3
CCOC(=O)C1CCCN(C(=O)CCCn2c(=O)c3cccn3c3cccnc32)C1 (centres undefined)	-2.3	-3.5	12.3	-0.9	-12.3	-1.2
Cc1ccc2c(CC(=O)NNC(=O)c3ccccc3O)coc2c1	10.6	-9.9	106.1*	0.0	-106.1	2.6
Cc1cccc(C(=O)Oc2ccccc2/C=N/NC(=O)c2ccc(NC(=O)C(C)(C)C)cc2)c1	-1.6	-1.8	87.4*	0.4	-87.4	-4.8
Cc1[nH]n(-c2ccccc2)c(=O)c1C=Nc1ccc(S(=O)(=O)N=C(N)N)cc1	1.5	26.4*	-5.2	0.4	5.2	-0.4
Cc1ccc(S(=O)(=O)Nc2cc(=O)[nH]c(SCc3ccc(Cl)cc3)n2)cc1	-6.1	-1.7	-1.5	0.3	1.5	2.4
CC1(C(=O)Nc2cnc3ccccc3c2)CCN1Cc1ccccc1Cl (centres undefined)	·	·	·	·	·	-0.8
COCCNC(=O)C1(C)Cc2c(-c3cccc(NC(C)=O)c3)ccnc2O1 (centres undefined)	·	·	·	·	·	1.4
CCOC(=O)c1sc(NC(=O)CSc2nc(C)cc(C)c2C#N)c(C#N)c1C	-0.2	-8.3	18.6	0.9	-18.6	-4.7
COc1ccc(-c2nc(CS(=O)(=O)CC(=O)NCCc3ccc(C)cc3)c(C)o2)cc1	-8.7	1.3	99.4*	2.0	·	9.3
Nc1c(Cl)cc(C2=NCCn3nc4ccccc4c32)cc1Cl	47.5	4.4	72.7*	-1.7	-72.7	·
O=C(COc1cccc2c1CCNC2=O)Nc1ccc(F)cc1	-0.7	-1.3	-13.4	2.7	13.4	-0.8
COc1ccc(/C=C2\SC(=S)N(CCCC(=O)NNC(=O)c3ccccc3O)C2=O)cc1	-3.9	44.5*	109.6*	0.7	-109.6	0.9
COc1ccc(S(=O)(=O)Nc2ccc(-c3ccc4nnc(C)n4n3)cc2)c(OC)c1	-1.1	21.8*	14.8	0.0	-14.8	-1.3
S=C(NNc1ccnc2cc(Cl)ccc12)Nc1ccccc1Cl	5.5	0.1	89.1*	5.5	-89.1	11.0
